Assay results from ChEMBL document CHEMBL1135414, “Structure-activity relationships at human and rat A2B adenosine receptors of xanthine derivatives substituted at the 1-, 3-, 7-, and 8-positions” (J Med Chem, 2002).

Key:
[1] = target: T1, Adenosine receptor A2b (Rattus norvegicus, UniProt P29276); test: Inhibition of […] binding to rat Adenosine A2B receptor expressed in HEK cells; format: cell-based, HEK293
T1 sequence (P29276 whole entry): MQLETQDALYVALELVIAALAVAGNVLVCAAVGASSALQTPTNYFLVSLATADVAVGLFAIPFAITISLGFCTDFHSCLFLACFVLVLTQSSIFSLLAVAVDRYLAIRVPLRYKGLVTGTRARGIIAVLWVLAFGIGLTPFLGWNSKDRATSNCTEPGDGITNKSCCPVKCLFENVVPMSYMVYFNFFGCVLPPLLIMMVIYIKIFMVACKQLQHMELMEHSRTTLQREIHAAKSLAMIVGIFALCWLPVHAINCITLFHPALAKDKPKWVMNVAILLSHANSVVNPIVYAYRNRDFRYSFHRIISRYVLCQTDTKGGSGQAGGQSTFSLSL

[2] = organism: Rattus norvegicus; test: Relative affinities for rat Adenosine A2A and Adenosine A2B receptors
[3] = organism: Rattus norvegicus; test: Relative affinities for rat Adenosine A1 and Adenosine A2B receptors
[4] = target: Adenosine receptor A2a (Rattus norvegicus) (UniProt P30543); test: Displacement of [3H]-CGS- 21680 from Adenosine A2A receptor of rat striatal membranes; format: cell membranes; design: concentration or dose not given beside the values; details: Membrane
Sequence of Adenosine receptor A2a (Rattus norvegicus) (P30543 whole entry): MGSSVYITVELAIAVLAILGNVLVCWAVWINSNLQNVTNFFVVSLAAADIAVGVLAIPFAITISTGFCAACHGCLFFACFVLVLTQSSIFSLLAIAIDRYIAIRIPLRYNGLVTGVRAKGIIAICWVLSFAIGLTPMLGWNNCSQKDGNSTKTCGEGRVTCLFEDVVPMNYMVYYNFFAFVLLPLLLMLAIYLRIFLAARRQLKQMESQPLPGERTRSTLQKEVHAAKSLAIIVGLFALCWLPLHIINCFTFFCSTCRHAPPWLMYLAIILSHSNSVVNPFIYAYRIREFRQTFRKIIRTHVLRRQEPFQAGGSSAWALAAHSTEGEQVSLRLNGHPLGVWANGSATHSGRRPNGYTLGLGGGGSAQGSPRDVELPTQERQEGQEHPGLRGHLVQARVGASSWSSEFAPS
Procedure, shortened: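 Competition of specific [3H]CGS 21680 binding in rat striatal membranes, reported as Ki ± SEM or as percent displacement at the stated concentration; n = 3–5.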

[5] = target: T2, Adenosine receptor A1 (Rattus norvegicus, UniProt P25099); test: Binding affinity of specific [3H]R-PIA binding to rat Adenosine A1 receptor in HEK293 cells; format: cell-based
T2 sequence (P25099 whole entry): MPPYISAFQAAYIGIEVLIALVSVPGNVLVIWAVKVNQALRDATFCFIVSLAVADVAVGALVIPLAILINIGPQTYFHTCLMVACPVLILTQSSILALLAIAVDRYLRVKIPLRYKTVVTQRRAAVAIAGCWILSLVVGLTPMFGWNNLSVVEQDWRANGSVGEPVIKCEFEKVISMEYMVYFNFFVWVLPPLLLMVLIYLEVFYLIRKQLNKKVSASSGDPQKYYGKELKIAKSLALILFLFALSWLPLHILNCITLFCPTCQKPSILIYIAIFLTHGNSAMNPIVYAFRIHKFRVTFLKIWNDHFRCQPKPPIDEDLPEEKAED

[6] = target: T3, Adenosine receptor A2b (Homo sapiens, UniProt P29275); test: Binding affinity at human Adenosine A2B receptor expressed in HEK293 cells, using [125I]ABOPX as radioligand; format: cell-based
T3 sequence (P29275 whole entry): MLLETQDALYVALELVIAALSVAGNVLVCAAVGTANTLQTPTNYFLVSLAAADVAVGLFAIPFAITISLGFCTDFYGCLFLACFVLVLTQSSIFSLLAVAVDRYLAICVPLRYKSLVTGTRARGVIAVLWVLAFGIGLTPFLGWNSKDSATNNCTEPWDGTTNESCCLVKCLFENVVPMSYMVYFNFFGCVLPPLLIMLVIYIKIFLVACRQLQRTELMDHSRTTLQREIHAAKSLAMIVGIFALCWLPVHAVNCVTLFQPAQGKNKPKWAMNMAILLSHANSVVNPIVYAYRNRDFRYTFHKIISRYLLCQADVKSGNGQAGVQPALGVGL

[7] = target: Adenosine receptor A2a (Rattus norvegicus, UniProt P30543); test: Binding affinity at rat Adenosine A2A receptor by [3H]-CGS- 21680 displacement.
Sequence of Adenosine receptor A2a (P30543 whole entry): as the sequence (P30543 whole entry) above

[8] = target: T4, Adenosine receptor A3 (Homo sapiens, UniProt P0DMS8); test: Inhibition of [125I]I-AB-MECA binding to human Adenosine A3 receptor
T4 sequence (P0DMS8 whole entry): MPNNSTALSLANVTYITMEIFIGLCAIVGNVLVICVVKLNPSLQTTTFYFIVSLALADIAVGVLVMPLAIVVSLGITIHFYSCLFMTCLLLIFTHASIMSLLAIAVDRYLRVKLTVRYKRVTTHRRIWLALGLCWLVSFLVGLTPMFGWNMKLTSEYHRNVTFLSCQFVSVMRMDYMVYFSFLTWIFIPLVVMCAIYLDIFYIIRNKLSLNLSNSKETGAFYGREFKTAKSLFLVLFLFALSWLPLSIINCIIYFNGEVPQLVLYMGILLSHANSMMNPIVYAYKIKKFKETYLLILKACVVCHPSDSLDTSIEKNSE

CCCn1c(=O)c2[nH]c(-c3ccc(OCC(=O)Nc4ccc(C#N)cc4)cc3)nc2n(CCC)c1=O
Ki [1]: 0.0128 µM | Ratio [2]: 48 | Ratio [3]: 1.3

CCCCn1c(=O)c2nc[nH]c2n(CC)c1=O
Displacement [4]: < 10% | Ki [5]: 2.17 µM | Ki [6]: 1.72 µM

CC(=O)CCCCn1c(=O)c2c(ncn2C)n(C)c1=O [PENTOXIFYLLINE]
Ki [6]: 5.18 µM

Cn1c(=O)c2c(ncn2CCCl)n(C)c1=O [7-CHLOROETHYLTHEOPHYLLINE]
Ki [1]: 5.39 µM | Ki [7]: 4.23 µM | Ki [5]: 15.2 µM | Ratio [2]: 0.78 | Ratio [3]: 2.8 | Ki [6]: 1.39 µM

C=CCn1c(=O)[nH]c2[nH]cnc2c1=O
Displacement [4]: < 10%

CCCCn1c(=O)[nH]c2[nH]cnc2c1=O
Displacement [4]: < 10%

Cn1cnc2c1c(=O)n(CC#N)c(=O)n2C
Ki [6]: 21.6 µM

CCCn1c(=O)c2[nH]c(-c3ccc(OC)cc3O)nc2n(CCC)c1=O
Ki [7]: 5.5 µM | Ki [5]: 0.0977 µM | Ki [6]: 0.0465 µM

C#CCn1c(=O)n(C)c(=O)c2c1ncn2C
Ki [6]: 9.48 µM

CCn1c(=O)c2nc[nH]c2n(CC)c1=O
Ki [6]: 1.77 µM

Cn1c(=O)c2[nH]c(-c3ccc(S(=O)(=O)O)cc3)nc2n(C)c1=O
Ki [6]: 1.33 µM

CN(C)c1ccc(-c2nc3c([nH]2)c(=O)n(C)c(=O)n3C)cc1
Ki [6]: 0.289 µM

Cn1c(=O)c2c(ncn2CCCCCl)n(C)c1=O
Ki [1]: 18.7 µM | Ki [7]: 33.3 µM | Ki [5]: 17.7 µM | Ratio [2]: 1.8 | Ratio [3]: 0.95 | Ki [6]: 15 µM

C#CCn1cnc2c1c(=O)n(C)c(=O)n2C
Ki [6]: 9.46 µM

Cn1c(=O)c2c(ncn2CCCCl)n(C)c1=O
Ki [1]: 14.2 µM | Displacement [4]: < 10% | Ki [5]: 23.6 µM | Ratio [2]: > 10 | Ratio [3]: 1.7 | Ki [6]: 5.62 µM

CCCn1c(=O)c2nc(-c3ccc(NC(C)=O)cc3)[nH]c2n(CCC)c1=O
Displacement [4]: < 10% | Ki [5]: 0.0392 µM | Ki [6]: 0.0367 µM

COCn1c(=O)c2c(ncn2C)n(C)c1=O
Ki [6]: 14 µM

CCCn1c(=O)c2nc(-c3cc(O)ccc3O)[nH]c2n(CCC)c1=O
Ki [7]: 17.3 µM | Ki [5]: 0.00746 µM | Ki [6]: 0.138 µM

CCCn1c(=O)c2nc(-c3cc(O)c(OC)c(O)c3)[nH]c2n(CCC)c1=O
Ki [7]: 1.34 µM | Ki [5]: 0.0303 µM | Ki [6]: 0.0595 µM

CC(C)CCn1c(=O)c2nc(-c3ccccc3)[nH]c2n(CC(C)C)c1=O
Ki [6]: 9.89 µM

CCCn1c(=O)c2nc(-c3cccc(O)c3O)[nH]c2n(CCC)c1=O
Displacement [4]: < 10% | Ki [5]: 0.039 µM | Ki [6]: 0.125 µM

Cn1c(=O)c2nc(-c3ccccc3C(=O)O)[nH]c2n(C)c1=O
Ki [6]: 11.1 µM

C=CCn1cnc2c1c(=O)n(C)c(=O)n2C
Ki [6]: 9.49 µM

O=c1[nH]c2nc[nH]c2c(=O)n1C1CCCC1
Ki [5]: 5.57 µM | Ki [8]: 0.639 µM | Ki [6]: 0.965 µM

CCCn1c(=O)c2c(nc(-c3ccccc3)n2CCCl)n(CCC)c1=O
Ki [1]: 3.36 µM | Ki [7]: 16.7 µM | Ki [5]: 1.66 µM | Ratio [2]: 5 | Ratio [3]: 0.49 | Ki [6]: 0.691 µM

CCCn1c(=O)c2nc(-c3cnccn3)[nH]c2n(CCC)c1=O
Ki [6]: 0.0796 µM

CCCn1c(=O)c2nc(-c3ccc(OCC(=O)O)cc3O)[nH]c2n(CCC)c1=O
Ki [7]: 2.72 µM | Ki [5]: 0.757 µM | Ki [6]: 0.188 µM

CC(=O)OCCn1c(=O)c2c(ncn2C)n(C)c1=O
Ki [6]: 8.71 µM

Cn1c(=O)c2c(ncn2CCO)n(C)c1=O [ETOFYLLINE]
Ki [6]: 17.3 µM

Cn1c(=O)c2c(ncn2CCN)n(C)c1=O
Ki [6]: 23.5 µM

Cn1c(=O)c2c(ncn2CC(=O)O)n(C)c1=O [ACEFYLLINE]
Ki [6]: 27.6 µM

CC(=O)Cn1c(=O)c2c(ncn2C)n(C)c1=O
Ki [6]: 20.8 µM

C=CCn1c(=O)c2[nH]c(-c3ccccc3)nc2n(C)c1=O
Ki [1]: 0.174 µM | Ki [7]: 1.92 µM | Ki [5]: 0.302 µM | Ratio [2]: 11 | Ratio [3]: 1.7 | Ki [6]: 0.037 µM

CCCn1c(=O)c2[nH]c(-c3ccc(O)cc3O)nc2n(CCC)c1=O
Ki [7]: 0.107 µM | Ki [5]: 0.22 µM

Cn1c(=O)c2[nH]c(-c3ccccc3)nc2n(C)c1=O [8-PHENYL THEOPHYLLINE]
Ki [6]: 0.415 µM

CCCn1c(=O)[nH]c2[nH]c(C3CCCC3)nc2c1=O
Ki [5]: 0.00768 µM

O=c1[nH]c2[nH]cnc2c(=O)n1C1CCCC1
Displacement [4]: < 10%

C#CCn1c(=O)c2c(ncn2C)n(C)c1=O
Ki [6]: 4.13 µM

CCn1c(=O)c2nc[nH]c2n(C)c1=O
Ki [7]: 9.78 µM | Ki [5]: 24.7 µM | Ki [6]: 1.62 µM

CCCn1c(=O)c2nc(-c3c(F)cccc3F)[nH]c2n(CCC)c1=O
Ki [6]: 0.31 µM

Cn1c(=O)c2[nH]c(-c3ccc([N+](=O)[O-])cc3[N+](=O)[O-])nc2n(C)c1=O
Ki [6]: 15.4 µM

C=CCn1c(=O)[nH]c2nc[nH]c2c1=O
Ki [5]: 24.3 µM | Ki [8]: 16.1 µM | Ki [6]: 0.461 µM

CC(C)CCn1c(=O)c2[nH]cnc2n(CC(C)C)c1=O
Ki [6]: 6.24 µM

CCCCCCn1c(=O)c2nc[nH]c2n(CCCCCC)c1=O
Ki [6]: 7.58 µM

O=c1[nH]c2[nH]cnc2c(=O)n1CCc1ccccc1
Displacement [4]: < 10%

COc1ccc(-c2nc3c([nH]2)c(=O)n(C)c(=O)n3C)cc1
Ki [6]: 0.394 µM

Cn1cnc2c1c(=O)n(CC(=O)O)c(=O)n2C
Ki [6]: 23.5 µM

CC(C)n1c(=O)n(C)c(=O)c2[nH]cnc21
Ki [6]: 4.89 µM

Cn1c(=O)c2[nH]c(-c3ccc([N+](=O)[O-])cc3)nc2n(C)c1=O
Ki [6]: 6.94 µM

Cn1c(=O)c2c(ncn2CC#N)n(C)c1=O
Ki [6]: 14.5 µM

CC(=O)OCCn1cnc2c1c(=O)n(C)c(=O)n2C
Ki [6]: 23.2 µM

Cn1c(=O)c2c(ncn2Cc2ccccc2)n(C)c1=O
Ki [6]: 19.4 µM

CCn1c(=O)c2[nH]c(-c3ccccc3)nc2n(CC)c1=O
Ki [6]: 0.062 µM

CCCn1c(=O)c2nc(-c3ccc(Cl)cc3OC)[nH]c2n(CCC)c1=O
Ki [6]: 6.53 µM

Cn1c(=O)c2[nH]c(-c3cccc(C(=O)O)c3)nc2n(C)c1=O
Ki [6]: 5.53 µM

CCCCn1c(=O)[nH]c2nc[nH]c2c1=O
Ki [8]: 4.61 µM | Ki [6]: 0.421 µM

CCCn1c(=O)[nH]c2[nH]cnc2c1=O
Displacement [4]: < 10% | Ratio [2]: > 10 | Ratio [3]: 1.8

C=CCn1c(=O)c2c(ncn2C)n(CC=C)c1=O
Ki [6]: 3.39 µM
